According to ChEMBL document CHEMBL3785060, “Nitric Oxide Inhibitory Activity and Absolute Configurations of Arylalkenyl α,β-Unsaturated δ/γ-Lactones from Cryptocarya concinna” (J Nat Prod, 2016):

Key:
[1] = test system: RAW264.7; experiment: Antiinflammatory activity in mouse RAW264.7 cells assessed as inhibition of LPS-induced nitric oxide production after 18 hrs by Griess assay; format: functional, cell-based; conditions: RAW264.7, 18 h
In short: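 LPS-stimulated RAW 264.7 macrophages. Cell viability was first checked by MTT at concentrations up to 100 μM, so that NO inhibition could be separated from cytotoxicity. N-monomethyl-L-arginine served as positive control. Each experiment was run in triplicate. IC50 is given as mean ± SD of three independent experiments.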

[2] = Cytotoxicity against mouse RAW264.7 cells assessed as cell survival up to 100 uM by MTT assay; format: cell-based; conditions: read-out: Survival
In short: (§1)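 RAW 264.7 macrophages were screened by MTT before the LPS-induced NO assay to rule out cytotoxicity. Concentrations went up to 100 μM, including 50 μM, and the read-out was percent cell survival. All experiments were run in triplicate.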

[3] = Cytotoxicity against mouse RAW264.7 cells assessed as cell survival at 50 uM by MTT assay; format: cell-based; conditions: read-out: Survival; in short: as §1

SMILES | IC50 [1] | viability [2] | viability at 50 µM [3]
O=C1C=CC[C@H](C[C@@H]2C[C@H](O)C[C@H](/C=C/c3ccccc3)O2)O1 | 4.2 µM | > 90% | 
CC(=O)O[C@H](C[C@@H](O)C[C@H](O)/C=C/c1ccccc1)C[C@@H]1OC(=O)C=C[C@@H]1O | 27.6 µM | > 90% | 
CC(=O)O[C@@H](C/C=C1/C=CC(=O)O1)C[C@@H](O)C[C@H](O)/C=C/c1ccccc1 | 3.4 µM | > 90% | 
CC(=O)O[C@H](C[C@@H](O)C[C@H](O)/C=C/c1ccccc1)C[C@H]1CC=CC(=O)O1 | > 50 µM | > 90% | 
CC(=O)O[C@H](C[C@@H](O)C/C=C1/C=CC(=O)O1)C[C@H](O)/C=C/c1ccccc1 | 7.5 µM | > 90% | 
O=C1C=CC[C@H](C[C@H](O)C[C@@H](O)C[C@H](O)/C=C/c2ccccc2)O1 | 3.2 µM | > 90% | 
CC(=O)O[C@H](C[C@@H](O)C[C@@H]1OC(=O)C=C[C@@H]1O)C[C@H](O)/C=C/c1ccccc1 |  |  | < 15%
CC(=O)O[C@H](C[C@@H](O)C[C@H]1CC=CC(=O)O1)C[C@H](O)/C=C/c1ccccc1 | > 50 µM |  | 
O=C1C=C[C@H](O)[C@H](C[C@H](O)C[C@@H](O)C[C@H](O)/C=C/c2ccccc2)O1 | 13.8 µM | > 90% | 
CC(=O)O[C@H](C[C@H](C[C@H](O)/C=C/c1ccccc1)OC(C)=O)C[C@H]1CC=CC(=O)O1 | > 50 µM |  | 
CNC(=N)NCCC[C@H](N)C(=O)O [TILARGININE] | 45 µM |  | 
